This note sets out measurements from paper PMC3831721 (Indian Journal of Pharmaceutical Sciences, 2013).

In this test the test system is Sprague Dawley rats. Description: Antiinflammatory activity, carrageenan hind paw edema method. The settings on record: rat, oral, equivalent to 20 mg/kg. Type of test: in vivo. The procedure, abridged: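 Sprague Dawley rats (100-200 g), six per group (3 male, 3 female). Test compound given orally in 1% sodium CMC suspension, equivalent to 20 mg/kg; controls received 1% CMC only. After 30 min, 0.1 ml 1% w/v carrageenan in normal saline injected into the right hind paw plantar surface. Paw volume measured by plethysmometer before dosing and at 0.5, 1, 2, 4 and 6 h. %inhibition = (1−Vt/Vc)×100, using mean relative volume change.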
A general note: The carrageenan paw model is a standard test of acute inflammation.

As for `CCc1cccc2c3c([nH]c12)C(CC)(CC(=O)O)OCC3` (racemic) [EC, (RS)-2-(1,8-Diethyl-4,9-dihydro-3H-pyrano[3,4-b]indol-1-yl) acetic acid], the “Antiinflammatory activity (6 h) Inhibition of edema (%)” value worked out at 81.9%.
